According to ChEMBL document CHEMBL1800039, “Structure-based design of short peptide ligands binding onto the E. coli processivity ring” (J Med Chem, 2011):
Where a SMILES comes first, the peptide text is derived from it. [ ]: non-standard residue; d: D form. Phe(3,4-Cl2) = N[C@@H](Cc1ccc(Cl)c(Cl)c1)C(=O)O; Phe(4-Br) = N[C@@H](Cc1ccc(Br)cc1)C(=O)O; Phe(4-Cl) = N[C@@H](Cc1ccc(Cl)cc1)C(=O)O; Phe(4-Me) = Cc1ccc(C[C@H](N)C(=O)O)cc1; hCha = N[C@@H](CCC1CCCCC1)C(=O)O; tBuAla = CC(C)(C)C[C@H](N)C(=O)O; Cha = N[C@@H](CC1CCCCC1)C(=O)O

Legend:
[1] = Binding affinity to Escherichia coli DNA polymerase 3 subunit beta expressed in Escherichia coli BL21 by SPR analysis
In short: (§1)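 N-His-tagged E. coli β clamp (dnaN in pET15b, BL21, IPTG-induced at 28 C; Ni-NTA then MonoQ) was analysed by SPR on a chip carrying immobilized P1 peptide. For direct binding, β at 0.125–2 μM was injected at 50 μL/min, and background-subtracted data were fit to a 1:1 Langmuir model. For competition, β (0.25 μM) was premixed with peptide (1.5 nM–100 μM) and injected. IC50 came from % binding inhibition; Ki = (1 + KA[β])/IC50 and ΔG = RT ln Ki.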

[2] = Inhibition of Escherichia coli DNA polymerase 3
[3] = Inhibition of Escherichia coli DNA polymerase 3 subunit beta-dependent elongation activity expressed in Escherichia coli BL21 after 2 hrs by competitive biochemical assay
In short: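 Assay run in 40 mM HEPES pH 7.5 with 80 mM K-glutamate, BSA, 16% glycerol, NP40 and 8 mM DTT. Primed 30/90-mer duplex (1 nM) was loaded at 37 C with SSB (90 nM), ATP (200 μM) and MgCl2 (7.5 mM), then γ complex (1 nM) and β dimer (5 nM). Mixtures took peptide or DMSO for 5 min at RT plus 2 h at 4 C.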

[4] = Binding affinity to Escherichia coli DNA polymerase 3 subunit beta expressed in Escherichia coli BL21 by ITC assay
In short: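 ITC at 25 C: peptide (400 μM) was injected in 2 μL steps into His-tagged β clamp (20 or 30 μM) in 10 mM Hepes pH 7.4, 0.15 M NaCl, 3 mM EDTA, 0.005% P20. Heats were corrected using peptide-into-buffer controls.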

Escherichia coli [5] = test: Ratio of ull length DNA polymerase 4 IC50 to compound IC50 for Escherichia coli DNA polymerase 3 subunit beta by SPR analysis
Escherichia coli [6] = test: Ratio of ull length DNA polymerase 4 Kd to compound Kd for Escherichia coli DNA polymerase 3 subunit beta by ITC assay
[7] = Binding affinity to Escherichia coli DNA polymerase 3 subunit beta expressed in Escherichia coli BL21 assessed as dissociation constant by SPR analysis; in short: as §1

Row | Molecule | IC50 [1] | Ka (inhibitor association constant, 1/M; higher = tighter) [1] | Ki [2] | IC50 [3] | Kd [4] | Ratio IC50 (Escherichia coli [5]) | Ratio (Escherichia coli [6]) | Kd [7]
1 | CC(=O)N[C@@H](CCC(N)=O)C(=O)N[C@@H](CCC(C)C)C(=O)N[C@@H](CC(=O)O)C(=O)N[C@@H](CC(C)C)C(=O)N[C@@H](Cc1ccccc1)C(=O)O | 740 nM | 1.84 ×10⁶ /M | – | – | – | – | – | –
2 | CCOc1cc(/C=C2\SC(=S)N(CC(=O)O)C2=O)c(Br)c(Br)c1O | – | – | 10000 nM | – | – | – | – | –
3 | CC(C)C[C@H](NC(=O)[C@H](CC(=O)O)NC(=O)[C@H](CC(C)C)NC(=O)[C@@H](N)CCC(N)=O)C(=O)N[C@@H](Cc1ccccc1)C(=O)O | 12400 nM | 0.11 ×10⁶ /M | – | – | – | – | – | –
4 | CC(=O)N[C@@H](CCC(N)=O)C(=O)N[C@@H](CC(C)C)C(=O)N[C@@H](CC(=O)O)C(=O)N[C@@H](CC(C)C)C(=O)N[C@@H](Cc1ccccc1)C(=O)O | 1120 nM | 1.2 ×10⁶ /M | – | 4500 nM | 613 nM | – | – | –
5 | CC(=O)N[C@@H](CCC(N)=O)C(=O)N[C@@H](CC1CCCCC1)C(=O)N[C@@H](CC(=O)O)C(=O)N[C@@H](CC(C)C)C(=O)N[C@@H](Cc1ccccc1)C(=O)O (Ac-Q[Cha]DLF-OH) | 170 nM | 8.01 ×10⁶ /M | – | 2800 nM | 222 nM | – | – | –
6 | CC(=O)N[C@@H](CCC(N)=O)C(=O)N[C@@H](CC1CCCCC1)C(=O)N[C@@H](CC(=O)O)C(=O)N[C@@H](CC(C)C)C(=O)N[C@@H](Cc1ccc(Cl)c(Cl)c1)C(=O)O (Ac-Q[Cha]DL[Phe(3,4-Cl2)]-OH) | – | – | – | 125 nM | 55 nM | 4 | 4 | –
7 | CC(=O)N[C@@H](CCC(N)=O)C(=O)N[C@@H](CC1CCCCC1)C(=O)N[C@@H](CC(=O)O)C(=O)N[C@@H](CC(C)C)C(=O)N[C@@H](Cc1ccc(Br)cc1)C(=O)O (Ac-Q[Cha]DL[Phe(4-Br)]-OH) | 96 nM | 13.49 ×10⁶ /M | – | 250 nM | 136 nM | – | – | –
8 | CC(=O)N[C@@H](CCC(N)=O)C(=O)N[C@@H](CC1CCCCC1)C(=O)N[C@@H](CC(=O)O)C(=O)N[C@@H](CC(C)C)C(=O)N[C@@H](Cc1ccc(Cl)cc1)C(=O)O (Ac-Q[Cha]DL[Phe(4-Cl)]-OH) | 160 nM | 13.7 ×10⁶ /M | – | 300 nM | 89 nM | – | – | –
9 | CC(=O)N[C@@H](CCC(N)=O)C(=O)N[C@@H](CC1CCCCC1)C(=O)N[C@@H](CC(=O)O)C(=O)N[C@@H](CC(C)C)C(=O)N[C@@H](Cc1ccc(C)cc1)C(=O)O (Ac-Q[Cha]DL[Phe(4-Me)]-OH) | 260 nM | 8.43 ×10⁶ /M | – | 2000 nM | 362 nM | – | – | –
10 | CC(=O)N[C@@H](CCC(N)=O)C(=O)N[C@@H](CCC1CCCCC1)C(=O)N[C@@H](CC(=O)O)C(=O)N[C@@H](CC(C)C)C(=O)N[C@@H](Cc1ccccc1)C(=O)O (Ac-Q[hCha]DLF-OH) | 82800 nM | 0.0164 ×10⁶ /M | – | – | – | – | – | –
11 | CC(=O)N[C@@H](CCC(N)=O)C(=O)N[C@@H](CC(C)(C)C)C(=O)N[C@@H](CC(=O)O)C(=O)N[C@@H](CC(C)C)C(=O)N[C@@H](Cc1ccccc1)C(=O)O (Ac-Q[tBuAla]DLF-OH) | 990 nM | 1.36 ×10⁶ /M | – | – | – | – | – | –
12 | H-RQLVFL-OH | 256000 nM | – | – | – | – | – | – | –
13 | H-RQLVLF-OH | 8620 nM | 0.15 ×10⁶ /M | – | 7000 nM | 2320 nM | – | – | –
14 | H-RQLVLGL-OH | 8850 nM | 0.15 ×10⁶ /M | – | – | 1580 nM | – | – | 285 nM
15 | H-RQLVLL-OH | 21500 nM | 0.0063 ×10⁶ /M | – | – | – | – | – | –
